Experimental data published in ChEMBL document CHEMBL1155452, “Oncocin (VDKPPYLPRPRPPRRIYNR-NH2): a novel antibacterial peptide optimized against gram-negative human pathogens” (J Med Chem, 2010).

How the values were obtained:
[1] = tested on: Escherichia coli; test: Antibacterial activity against Escherichia coli BL21 AI after 20 hrs by broth microdilution assay; type: functional
Method in brief: (§1)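 Nutrient-broth overnight cultures diluted in 1% TSB; E. coli BL21AI 7.5 × 10^5 cells/well, M. luteus ATCC 10240 2 × 10^6 cells/well. Peptides serially 2-fold diluted in 1% TSB from 128 to typically 0.5 μg/mL. Incubation at 37 °C; A595 read after 20 ± 2 h. MIC is the lowest concentration with absorbance not above medium only. Triplicate.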

[2] = tested on: Micrococcus luteus; test: Antibacterial activity against Micrococcus luteus ATCC 10240 after 20 hrs by broth microdilution assay; type: functional; settings: ATCC 10240, 20 h; method in brief: as §1

Row | Substance | MIC [1] | MIC [2]
1 | H-VDKPPYLPRPHPPRRIYNNR-OH | 64 µg/mL | 32 µg/mL
2 | H-VDKPPYLPRPKPPRRIYNNR-OH | 16 µg/mL | 16 µg/mL
3 | H-VDKPPYLPRPPPPRRIYNNR-OH | 128 µg/mL | 64 µg/mL
